Source: ChEMBL document CHEMBL3244193, “Design of species- or isozyme-specific enzyme inhibitors. 3. Species and isozymic differences between mammalian and bacterial adenylate kinases in substituent tolerance in an enzyme-substrate complex” (J Med Chem, 1979)

Tests used:
Escherichia coli [1] = experiment: Activity of Escherichia coli adenylate kinase by Lineweaver-Burk plot analysis relative to ATP
Outline: (§1)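 Substrate kinetics in a pyruvate kinase/lactate dehydrogenase-coupled assay: 0.1 M Tris-HCl pH 7.6, 2 mM MgSO4, 0.12 M KCl, 0.3 mM PEP, 0.38 mM NADH, 0.25 mM AMP. A340 change over 5 min at 23 °C. Derivatives screened first at ca. 0.8 mM. Five or more substrate levels; KM and Vmax (relative to ATP) taken from linear Lineweaver-Burk plots.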

Escherichia coli [2] = experiment: Activity of Escherichia coli adenylate kinase by Lineweaver-Burk plot analysis; outline: as §1
[3] = tested on: O=C(CI)NCCCCCNc1ncnc2c1ncn2[C@@H]1O[C@H](COP(=O)(O)OP(=O)(O)OP(=O)(O)O)[C@@H](O)[C@H]1O; experiment: (§2) Activity of Sprague-Dawley rat liver adenylate kinase 2 by Lineweaver-Burk plot analysis; outline: as §1
[4] = tested on: CSc1nc2c(N)ncnc2n1[C@@H]1O[C@H](COP(=O)(O)OP(=O)(O)OP(=O)(O)O)[C@@H](O)[C@H]1O; experiment: as §2; outline: as §1
[5] = tested on: Nc1ncnc2c1ncn2[C@@H]1O[C@H](COP(=O)(O)OP(=O)(O)OP(=O)(O)O)[C@@H](O)[C@H]1O; experiment: as §2; outline: as §1
[6] = tested on: CCCSc1nc2c(N)ncnc2n1[C@@H]1O[C@H](COP(=O)(O)OP(=O)(O)OP(=O)(O)O)[C@@H](O)[C@H]1O; experiment: as §2; outline: as §1
[7] = tested on: O=C(CI)NCCCCCNc1ncnc2c1ncn2[C@@H]1O[C@H](COP(=O)(O)OP(=O)(O)OP(=O)(O)O)[C@@H](O)[C@H]1O; experiment: (§3) Activity of Sprague-Dawley rat liver adenylate kinase 2 by Lineweaver-Burk plot analysis relative to ATP; outline: as §1
[8] = tested on: CSc1nc2c(N)ncnc2n1[C@@H]1O[C@H](COP(=O)(O)OP(=O)(O)OP(=O)(O)O)[C@@H](O)[C@H]1O; experiment: as §3; outline: as §1
[9] = tested on: Nc1ncnc2c1ncn2[C@@H]1O[C@H](COP(=O)(O)OP(=O)(O)OP(=O)(O)O)[C@@H](O)[C@H]1O; experiment: as §3; outline: as §1
[10] = tested on: CCCSc1nc2c(N)ncnc2n1[C@@H]1O[C@H](COP(=O)(O)OP(=O)(O)OP(=O)(O)O)[C@@H](O)[C@H]1O; experiment: as §3; outline: as §1

Q: How did the Vmax (Escherichia coli [1]) turn out when `Nc1ncnc2c1ncn2[C@@H]1O[C@H](COP(=O)(O)OP(=O)(O)OP(=O)(O)O)[C@@H](O)[C@H]1O` was run?
A: 0.06%

Q: Which results are given for `O=C(CI)NCCCCNc1ncnc2c1ncn2[C@@H]1O[C@H](COP(=O)(O)OP(=O)(O)OP(=O)(O)O)[C@@H](O)[C@H]1O`?
A: Km (Escherichia coli [1]): 2500 µM; Vmax (Escherichia coli [2]): 0.12%

Q: How did the Km [3] turn out when “Adenylate kinase 2, mitochondrial (Rattus norvegicus) (from UniProt P29410)” was run?
A: 1000 µM

Q: And the Km [4]?
A: 180 µM

Q: And the Km [5]?
A: 90 µM

Q: What about the Km [6] of the same molecule?
A: 60 µM

Q: What about the Vmax [7] of the same molecule?
A: 21%

Q: And the Vmax [8]?
A: 5%

Q: What about the Vmax [9] of the same molecule?
A: 100%

Q: What about the Vmax [10] of the same molecule?
A: 15.7%
